ChEMBL document CHEMBL4334465, “SAR Studies on Aromatic Acylhydrazone-Based Inhibitors of Fungal Sphingolipid Synthesis as Next-Generation Antifungal Agents” (J Med Chem, 2019)
In brackets after ≈: the same amount, converted by molar mass. Activity calls are given as the source filed them. No cut-off for these calls is given here.

Assays:
Cryptococcus neoformans [1] = experiment: Antifungal activity against Cryptococcus neoformans H99 infected in CBA/J mouse assessed as increase in survival at 1.2 mg/kg, ip; assay type: functional, organism-based; conditions: var grubii H99
[Candida] auris [2] = Antifungal activity against Candida auris assessed as FICI in presence of caspofungin; assay type: functional, Candidozyma auris
In short: (§1)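 Checkerboard combination scored by fractional inhibitory concentration index. Acylhydrazone serially diluted 16 to 0.015 μg/mL (11 dilutions). Partner drug in seven dilutions: fluconazole 12 to 0.19 μg/mL, amphotericin B 5 to 0.078 μg/mL, caspofungin, itraconazole or voriconazole 8 to 0.007 μg/mL.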

Pichia kudriavzevii [3] = experiment: Antifungal activity against fluconazole-resistant Candida krusei assessed as FICI in presence of itraconazole; assay type: functional
In short: (§2)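 Checkerboard in 96-well plate. Test compound diluted 16 to 0.015 μg/mL (11 dilutions) against the partner drug in seven dilutions: fluconazole 12 to 0.19 μg/mL, caspofungin, itraconazole or voriconazole 8 to 0.007 μg/mL. Fractional inhibitory concentration index (FICI) calculated from the combinations.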

Cryptococcus neoformans [4] = experiment: Fungicidal activity against Cryptococcus neoformans H99 measured up to 96 hrs by time-kill assay; assay type: functional, organism-based; conditions: var grubii H99
In short: (§3)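 Overnight C. neoformans washed in PBS and resuspended in HEPES-buffered YNB, pH 7.4. 2 × 10⁴ cells exposed to a range of drug concentrations in 10 mL with 0.5% DMSO final, at 37°C, 5% CO₂, shaking at 200 rpm. Aliquots sampled over 96 h, diluted and plated on YPD; CFU counted after 48 h at 30°C.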

Cryptococcus neoformans [5] = experiment: Antifungal activity against Cryptococcus neoformans H99 assessed as FICI in presence of amphotericin B; assay type: functional, var grubii H99; in short: as §1
Candida albicans [6] = experiment: Antifungal activity against Candida albicans assessed as FICI in presence of caspofungin; assay type: functional; in short: as §1
A549 = experiment: Cytotoxicity against human A549 cells after 24 to 48 hrs by MTT assay; assay type: functional; conditions: read-out: LD50 (the source's name)
In short: (§4)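 A549 and HepG2 kept in DMEM with 10% FBS and 1% pen-strep. At passage 7, seeded at 10⁵ cells/well and allowed to adhere 14 h. Compound added at 0.03–128 μg/mL, untreated wells as controls. Incubation 37°C, 5% CO₂ for 24 or 48 h. MTT (5 mg/mL in PBS) added for 4 h, formazan dissolved in DMSO, OD570.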

Aspergillus fumigatus [7] = experiment: Antifungal activity against Aspergillus fumigatus assessed as FICI in presence of fluconazole; assay type: functional; in short: as §1
Cryptococcus neoformans [8] = experiment: Fungicidal activity against Cryptococcus neoformans H99 measured after 24 hrs by time-kill assay; assay type: functional, var grubii H99; in short: as §3
Candida parapsilosis [9] = experiment: Antifungal activity against Candida parapsilosis assessed as FICI in presence of fluconazole; assay type: functional; in short: as §1
Aspergillus fumigatus [10] = experiment: Antifungal activity against Aspergillus fumigatus assessed as FICI in presence of itraconazole; assay type: functional; in short: as §1
Candida parapsilosis [11] = experiment: Antifungal activity against Candida parapsilosis measured after 24 to 72 hrs; assay type: functional; conditions: Lodderomyces parapsilosis
In short: (§5)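 Modified CLSI broth microdilution with inoculum per M27A3. Compounds were serially diluted 32 to 0.03 μg/mL. Media: C. neoformans in HEPES-buffered YNB without amino acids (pH 7.0, 2% glucose); Candida strains in YNB without ammonium sulfate or amino acids plus 1% asparagine (pH 7.0, 2% glucose); A. fumigatus in RPMI (pH 7.0, 2% glucose).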

Cryptococcus neoformans [12] = experiment: Antifungal activity against Cryptococcus neoformans H99 assessed as FICI in presence of fluconazole; assay type: functional, var grubii H99; in short: as §1
Candida albicans [13] = experiment: Antifungal activity against Candida albicans measured after 24 to 72 hrs; assay type: functional; in short: as §5
Pichia kudriavzevii [14] = experiment: Antifungal activity against Candida krusei 6258 assessed as FICI in presence of voriconazole; assay type: functional; in short: as §1
Cryptococcus neoformans [15] = experiment: Antifungal activity against Cryptococcus neoformans H99 measured after 24 to 72 hrs; assay type: functional; conditions: var grubii H99; in short: as §5
Candida albicans [16] = experiment: Antifungal activity against Candida albicans assessed as FICI in presence of itraconazole; assay type: functional; in short: as §1
Candida albicans [17] = experiment: Antifungal activity against Candida albicans assessed as FICI in presence of voriconazole; assay type: functional; in short: as §1
Cryptococcus neoformans [18] = experiment: Antifungal activity against Cryptococcus neoformans H99 assessed as FICI in presence of itraconazole; assay type: functional, var grubii H99; in short: as §1
HepG2 = experiment: Cytotoxicity against human HepG2 cells after 24 to 48 hrs by MTT assay; assay type: functional; conditions: read-out: LD50 (the source's name); in short: as §4
Candida parapsilosis [19] = experiment: Antifungal activity against Candida parapsilosis assessed as FICI in presence of itraconazole; assay type: functional; in short: as §1
Pichia kudriavzevii [20] = experiment: Antifungal activity against fluconazole-resistant Candida krusei assessed as FICI in presence of voriconazole; assay type: functional; in short: as §2
Candida parapsilosis [21] = experiment: Antifungal activity against Candida parapsilosis assessed as FICI in presence of caspofungin; assay type: functional; in short: as §1
[Candida] auris [22] = Antifungal activity against Candida auris assessed as FICI in presence of itraconazole; assay type: functional, Candidozyma auris; in short: as §1
Cryptococcus neoformans [23] = experiment: Antifungal activity against Cryptococcus neoformans H99 assessed as FICI in presence of voriconazole; assay type: functional, var grubii H99; in short: as §1
Aspergillus fumigatus [24] = experiment: Antifungal activity against Aspergillus fumigatus measured after 24 to 72 hrs; assay type: functional; in short: as §5
Cryptococcus neoformans [25] = experiment: Fungicidal activity against Cryptococcus neoformans H99 measured after 12 hrs by time-kill assay; assay type: functional, var grubii H99; in short: as §3
[Candida] auris [26] = Antifungal activity against Candida auris measured after 24 to 72 hrs; assay type: functional; conditions: Candidozyma auris; in short: as §5
Pichia kudriavzevii [27] = experiment: Antifungal activity against Candida krusei measured after 24 to 72 hrs; assay type: functional
In short: (§6)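 MIC by modified CLSI broth microdilution. Candida strains grown in YNB without ammonium sulfate or amino acids with 1% asparagine, pH 7.0, 2% glucose. Inoculum per CLSI M27A3. Compound serially diluted 32 to 0.03 μg/mL. Incubation 37°C, 5% CO₂, 24–72 h, then OD450. MIC80 taken as the lowest concentration giving 80% growth inhibition versus untreated control.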

[28] = Selectivity index, ratio of LD50 for human HepG2 cells to MIC80 for Cryptococcus neoformans H99; assay type: toxicity; conditions: read-out: Selectivity Index
In short: (§7)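 SI = LD₅₀/MIC₈₀. Cytotoxicity: A549 or HepG2 cells (DMEM, 10% FBS, passage 7, 10⁵ cells/well) adhered 14 h, then exposed to 0.03–128 μg/mL for 24 or 48 h at 37°C, 5% CO₂; MTT 4 h, formazan dissolved in DMSO, read at 570 nm. MIC₈₀ against C. neoformans from broth microdilution in HEPES-buffered YNB, pH 7.0.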

Aspergillus fumigatus [29] = experiment: Antifungal activity against Aspergillus fumigatus assessed as FICI in presence of voriconazole; assay type: functional; in short: as §1
[Candida] auris [30] = Antifungal activity against Candida auris assessed as FICI in presence of voriconazole; assay type: functional, Candidozyma auris; in short: as §1
Pichia kudriavzevii [31] = experiment: Antifungal activity against Candida krusei 6258 assessed as FICI in presence of fluconazole; assay type: functional; in short: as §1
Pichia kudriavzevii [32] = experiment: Antifungal activity against multi-drug resistant Candida krusei measured after 24 to 72 hrs; assay type: functional; in short: as §6
[Candida] auris [33] = Antifungal activity against Candida auris assessed as FICI in presence of fluconazole; assay type: functional, Candidozyma auris; in short: as §1
Candida parapsilosis [34] = experiment: Antifungal activity against Candida parapsilosis assessed as FICI in presence of voriconazole; assay type: functional; in short: as §1
Pichia kudriavzevii [35] = experiment: Antifungal activity against Candida krusei 6258 assessed as FICI in presence of itraconazole; assay type: functional; in short: as §1
Pichia kudriavzevii [36] = experiment: Antifungal activity against Candida krusei 6258 assessed as FICI in presence of caspofungin; assay type: functional; in short: as §1
Candida albicans [37] = experiment: Antifungal activity against Candida albicans assessed as FICI in presence of fluconazole; assay type: functional; in short: as §1
[38] = Selectivity index, ratio of LD50 for human A549 cells to MIC80 for Cryptococcus neoformans H99; assay type: toxicity; conditions: read-out: Selectivity Index; in short: as §7

OC(Cn1cncn1)(Cn1cncn1)c1ccc(F)cc1F
Activity (Cryptococcus neoformans [1]): Active

O=C(N/N=C/c1ccc(Br)cc1O)c1cc(Br)cc(Br)c1O
fractional inhibitory concentration index (FICI) ([Candida] auris [2]): 2 | fractional inhibitory concentration index (FICI) (Pichia kudriavzevii [3]): 0.023 | Activity (Cryptococcus neoformans [4]): Dose-dependent effect | fractional inhibitory concentration index (FICI) (Cryptococcus neoformans [5]): 0.261 | fractional inhibitory concentration index (FICI) (Candida albicans [6]): 0.508 | CC50 (A549): 32 µg/mL (≈ 64.9 µM) | fractional inhibitory concentration index (FICI) (Aspergillus fumigatus [7]): 2 | MFC100 (Cryptococcus neoformans [8]): 0.12 µg/mL (≈ 0.243 µM) | fractional inhibitory concentration index (FICI) (Candida parapsilosis [9]): 1.015 | fractional inhibitory concentration index (FICI) (Aspergillus fumigatus [10]): 1.016 | MIC80 (Candida parapsilosis [11]): 2 µg/mL (≈ 4.06 µM) | fractional inhibitory concentration index (FICI) (Cryptococcus neoformans [12]): 0.24 | MIC80 (Candida albicans [13]): 2 µg/mL (≈ 4.06 µM) | fractional inhibitory concentration index (FICI) (Pichia kudriavzevii [14]): 0.129 | MIC80 (Cryptococcus neoformans [15]): 0.06 µg/mL (≈ 0.122 µM) | fractional inhibitory concentration index (FICI) (Candida albicans [16]): 0.188 | fractional inhibitory concentration index (FICI) (Candida albicans [17]): 0.375 | fractional inhibitory concentration index (FICI) (Cryptococcus neoformans [18]): 0.247 | CC50 (HepG2): 32 µg/mL (≈ 64.9 µM) | fractional inhibitory concentration index (FICI) (Candida parapsilosis [19]): 0.508 | fractional inhibitory concentration index (FICI) (Pichia kudriavzevii [20]): 0.018 | fractional inhibitory concentration index (FICI) (Candida parapsilosis [21]): 2 | fractional inhibitory concentration index (FICI) ([Candida] auris [22]): 0.18 | fractional inhibitory concentration index (FICI) (Cryptococcus neoformans [23]): 0.24 | MIC80 (Aspergillus fumigatus [24]): 4 µg/mL (≈ 8.11 µM) | MFC100 (Cryptococcus neoformans [25]): 0.12 µg/mL (≈ 0.243 µM) | MIC80 ([Candida] auris [26]): 0.5 µg/mL (≈ 1.01 µM) | MIC80 (Pichia kudriavzevii [27]): 0.25 µg/mL (≈ 0.507 µM) | selectivity ratio [28]: 533 | fractional inhibitory concentration index (FICI) (Aspergillus fumigatus [29]): 0.188 | fractional inhibitory concentration index (FICI) ([Candida] auris [30]): 0.252 | fractional inhibitory concentration index (FICI) (Pichia kudriavzevii [31]): 0.501 | MIC80 (Pichia kudriavzevii [32]): 0.25 µg/mL (≈ 0.507 µM) | fractional inhibitory concentration index (FICI) ([Candida] auris [33]): 0.531 | fractional inhibitory concentration index (FICI) (Candida parapsilosis [34]): 0.135 | fractional inhibitory concentration index (FICI) (Pichia kudriavzevii [35]): 0.183 | fractional inhibitory concentration index (FICI) (Pichia kudriavzevii [36]): 2.002 | fractional inhibitory concentration index (FICI) (Candida albicans [37]): 2 | selectivity ratio [38]: 533
